Results on eight compounds are retold here after ChEMBL document CHEMBL1148340 (J Med Chem, 2004).

Series [1] has as its target T1, Human immunodeficiency virus type 1 reverse transcriptase (Human immunodeficiency virus 1, UniProt Q72547). Kind of series: Inhibitory concentration against wild type HIV-1 reverse transcriptase (RT) using poly rC.dG as the template or primer. The procedure, abridged:
(§1)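 Recombinant HIV-1 RT (IIIB-derived) or Glu138Lys mutant. Buffer: 50 mM Tris-HCl pH 7.8, 5 mM DTT, 150 mM KCl, 5 mM MgCl₂, 500 μM EDTA, 0.06% Triton X-100, with BSA. Incubated 37 °C, 30 min, then TCA/pyrophosphate precipitation on ice.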

The target of series [2] is T1, Human immunodeficiency virus type 1 reverse transcriptase. In words: Inhibitory concentration against wild type HIV-1/138Lys reverse transcriptase (RT) using [3H]dGTP as a radioligand. In a few lines:
as §1

Series [3] deals with MT4. Kind of series: Cytostatic concentration required to reduce MT-4 cell viability in mock-infected cell cultures. The series is classed as functional. Particulars: Homo sapiens. The procedure, abridged:
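Mock-infected MT-4 cells at 3 × 10⁵/mL were exposed to compound dilutions. Viable cells were counted by trypan blue exclusion. CC₅₀ is the concentration that reduced the number of viable cells by 50%.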

Series [4] relates to CCRF-CEM. In words: Effective concentration required to inhibit HIV-2 induced cytopathicity in human CEM cell lines. The series is classed as functional, cell-based. In a few lines:
(§2)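 CEM cells at 4 × 10⁵/mL were infected with HIV-1 or HIV-2 at ~100 CCID₅₀ per mL. The cells were mixed 1:1 with serial compound dilutions. Giant cell formation was scored microscopically after 4 days. EC₅₀ is the concentration that inhibited virus-induced cytopathicity by 50%.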
In general terms: Cytopathic effects are the visible damage that an infection or toxin causes in cultured cells.

In series [5] the test system is CCRF-CEM. Kind of series: Cytostatic concentration required to inhibit proliferation of CEM cells. The series is classed as functional. Particulars: Homo sapiens. In a few lines:
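CEM cells were cultured with serial compound dilutions alongside the antiviral assay. CC₅₀ is the concentration that inhibited cell proliferation by 50%.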

Series [6] concerns MT4. In words: Effective concentration required to inhibit HIV-1 induced cytopathicity in human MT-4 cell lines. Type of series: functional, cell-based. The procedure, abridged: (§3)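 MT-4 cells at 3 × 10⁵/mL were infected with HIV-1 or HIV-2 at ~100 CCID₅₀ per mL and mixed 1:1 with compound dilutions. After 5 days, HIV-induced cytopathicity was recorded by trypan blue dye exclusion. EC₅₀ is the concentration that reduced virus-induced loss of cell viability by 50%.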

Series [7] relates to CCRF-CEM. In words: Effective concentration required to inhibit HIV-1 induced cytopathicity in human CEM cell lines. The series is classed as functional, cell-based. In a few lines: as §2
In series [8] the test system is MT4. In words: Effective concentration required to inhibit HIV-2 induced cytopathicity in human MT-4 cell lines. The series is classed as functional, cell-based. In a few lines: as §3
The test system of series [9] is CCRF-CEM. In words: Effective concentration required to inhibit HIV-1E138K induced cytopathicity in human CEM cell lines.
Series [10] is described as follows: Partition coefficient (logP). The series is classed as physicochemical. Particulars: octanol/water.
The subject of series [11] is Human immunodeficiency virus 1. Kind of series: Anti-HIV activity against PFA-resistant mutant HIV-1W88G strain in P4/R5 cells. The series is classed as functional, organism-based. Particulars: Human immunodeficiency virus 1, P4/R5. In a few lines: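 HeLa-derived P4/R5 reporter cells (stable Tat-activated β-galactosidase under HIV LTR), 5×10^4 cells/mL, infected with HIV-1 LAI or W88G at MOI 0.05 TCID₅₀/mL. Drug added in 2- or 3-fold dilutions, in triplicate. At 48 h, lysis buffer and luminescent substrate added and β-galactosidase read by luminometer. EC₅₀ given as mean ± SD of five independent experiments (three in one case).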

The subject of series [12] is Human immunodeficiency virus 1. Kind of series: Anti-HIV activity against wild type HIV-1(LAI) strain in P4/R5 cells. Particulars: Human immunodeficiency virus 1, P4/R5.

Bounds are passed on as bounds.

With `Cc1cn([C@@H]2O[C@H](CO[Si](C)(C)C(C)(C)C)[C@@]3(OS(=O)(=O)C=C3N)[C@H]2O[Si](C)(C)C(C)(C)C)c(=O)n(C)c1=O`, the IC50 in series [1] was 3.1 µM; in series [2], greater than 100 µM.

For `CCOC(=O)P(=O)(O)OCCCn1c(=O)c(C)cn([C@@H]2O[C@H](CO[Si](C)(C)C(C)(C)C)[C@@]3(OS(=O)(=O)C=C3N)[C@H]2O[Si](C)(C)C(C)(C)C)c1=O`, the CC50 is 84.3 µM in the series with MT4 [3] and 135 µM with CCRF-CEM [5]. The EC50 is greater than 50 µM in the series with CCRF-CEM [4]; 4.23 µM with MT4 [6]; 2.13 µM in the series on CCRF-CEM [7]; greater than 50 µM with MT4 [8]; 25 µM with CCRF-CEM [9]. In addition, the half-inhibitory concentration (IC50) in [1] was 6.3 µM; in [2], 293 µM. In series [10], this compound came in with a logP of 4.01.

As to `COC(=O)P(=O)(O)OCCCn1c(=O)c(C)cn([C@@H]2O[C@H](CO[Si](C)(C)C(C)(C)C)[C@@]3(OS(=O)(=O)C=C3N)[C@H]2O[Si](C)(C)C(C)(C)C)c1=O`, the CC50 in the series with MT4 [3] is 55.5 µM; in the series on CCRF-CEM [5] it was 146 µM. In addition, the EC50 is greater than 50 µM in the series on CCRF-CEM [4]; 20.1 µM in the series with MT4 [6]; 4.5 µM in the series on CCRF-CEM [7]; greater than 50 µM with MT4 [8]; greater than 50 µM in the series on CCRF-CEM [9]. The results for the IC50 in [1] and in series [2] were 4.7 µM and 394 µM, respectively. The same compound displayed a log partition coefficient (logP) in series [10] of 4.01.

With `Cc1cn([C@@H]2O[C@H](CO[Si](C)(C)C(C)(C)C)[C@@]3(OS(=O)(=O)C=C3N)[C@H]2O[Si](C)(C)C(C)(C)C)c(=O)n(CCCOP(=O)(O)C(=O)O)c1=O`, the CC50 with MT4 [3] was 111 µM; in the series on CCRF-CEM [5], 178 µM. In addition, the EC50 with CCRF-CEM [4] is greater than 50 µM; in the series on MT4 [6] it was 0.82 µM; in the series on CCRF-CEM [7], 0.47 µM; with MT4 [8] it was greater than 50 µM; in the series on CCRF-CEM [9], no less than 50 µM; in series [11], 0.16 µM. The EC50 in series [12] is 0.3 µM. Also, the IC50 in [1] came to 3.7 µM; in [2], 437 µM. This compound also had a logP in [10] of 0.63.

With `Cc1cn([C@@H]2O[C@H](CO[Si](C)(C)C(C)(C)C)[C@@]3(OS(=O)(=O)C=C3N)[C@H]2O[Si](C)(C)C(C)(C)C)c(=O)n(CCCOP(=O)(O)C(=O)OCc2ccccc2)c1=O`, the results for the CC50 in the series with MT4 [3] and in the series with CCRF-CEM [5] were 84 µM and 138 µM, respectively. Besides, the 50% effective concentration (EC50) in the series with CCRF-CEM [4] is greater than 50 µM; with MT4 [6], 1.26 µM; in the series on CCRF-CEM [7] it was 3 µM; in the series with MT4 [8], greater than 50 µM; in the series with CCRF-CEM [9], 20 µM. Further, the IC50 in series [1] came out at 3.8 µM; in [2], 312 µM. The compound further gave a log partition coefficient (logP) in series [10] of 5.02.

As to `COC(=O)P(=O)(OC)OCCCn1c(=O)c(C)cn([C@@H]2O[C@H](CO[Si](C)(C)C(C)(C)C)[C@@]3(OS(=O)(=O)C=C3N)[C@H]2O[Si](C)(C)C(C)(C)C)c1=O` (some centres not stated), the CC50 in the series with MT4 [3] was 18.4 µM; with CCRF-CEM [5], 20.9 µM. Further, the EC50 with CCRF-CEM [4] is greater than 50 µM; with MT4 [6], 0.282 µM; in the series on CCRF-CEM [7] it was 0.08 µM; in the series on MT4 [8] it was greater than 10 µM; in the series on CCRF-CEM [9], greater than 10 µM. The IC50 in series [1] is 11 µM; in series [2], greater than 500 µM. Besides, the logP in series [10] was 7.12.

In the series on MT4 [3], `Cc1cn([C@@H]2O[C@H](CO[Si](C)(C)C(C)(C)C)[C@@]3(OS(=O)(=O)C=C3N)[C@H]2O[Si](C)(C)C(C)(C)C)c(=O)n(CCCO)c1=O` registered a CC50 of 3.86 µM. In addition, the EC50 is greater than 10 µM in the series on CCRF-CEM [4]; greater than 2 µM in the series on MT4 [8]; greater than 2 µM with CCRF-CEM [9]; 0.027 µM in series [11]; 0.043 µM in [12]. Besides, the IC50 in series [1] was 8.1 µM; in series [2], greater than 100 µM. Also, the logP in [10] turned out to be 2.26.

`O=C(O)P(=O)(O)O` [FOSCARNET] showed a CC50 in the series on MT4 [3] of 230 µM. In addition, the EC50 was 105 µM in the series with CCRF-CEM [4]; 133 µM in the series with MT4 [6]; 121 µM in the series with CCRF-CEM [7]; 140 µM in the series with MT4 [8]; 87 µM in the series with CCRF-CEM [9]; greater than 300 µM in series [11]. The compound also yielded a half-maximal effective concentration (EC50) in series [12] of 44 µM. Besides, the logP in series [10] was -0.56.

The term IC50 denotes the point on the concentration scale where inhibition reaches its midpoint. High values mean weaker potency in that assay, low ones greater potency in that assay. Usually CC50 stands for the concentration at which the toxic effect on the cells reaches its halfway point. Lower therefore signals harm at low concentration. The EC50 is the midpoint of the concentration-response curve. Low values mean a more potent agent, high ones a less potent agent. As a reminder, the logP is a log measure of how a compound divides between an organic and an aqueous phase. A lower logP goes with lower lipophilicity.
